Experiments:
[1] = biological target: Cholinesterase (Equus caballus) (UniProt P81908); experiment: Inhibition of horse serum BChE at 1.563 ug using butyrylthiocholine chloride as substrate preincubated for 15 mins followed by substrate addition measured every 5 mins for 15 mins by spectrophotometric method relative to control
Procedure, shortened: (§1)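 Ellman colorimetric assay. Compound in methanol (10 µl) was mixed with 150 µl 100 mM sodium phosphate pH 8.0 and BChE (6.85 x10-3 U) and held 15 min at 25 °C. DTNB (0.5 mM) was added, then butyrylthiocholine chloride (0.2 mM) to start the reaction. A412 read every 5 min for 15 min, in triplicate. Percent inhibition = (E−S)/E×100 against a methanol blank.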

[2] = biological target: Cholinesterase (Equus caballus) (UniProt P81908); experiment: Inhibition of horse serum BChE at 25 ug using butyrylthiocholine chloride as substrate preincubated for 15 mins followed by substrate addition measured every 5 mins for 15 mins by spectrophotometric method relative to control; procedure, shortened: as §1
[3] = biological target: Acetylcholinesterase (Electrophorus electricus, UniProt O42275); experiment: Inhibition of electric eel AChE using acetylthiocholine iodide as substrate preincubated for 15 mins followed by substrate addition measured every 5 mins for 15 mins by spectrophotometric method
Sequence of Acetylcholinesterase (O42275 whole entry): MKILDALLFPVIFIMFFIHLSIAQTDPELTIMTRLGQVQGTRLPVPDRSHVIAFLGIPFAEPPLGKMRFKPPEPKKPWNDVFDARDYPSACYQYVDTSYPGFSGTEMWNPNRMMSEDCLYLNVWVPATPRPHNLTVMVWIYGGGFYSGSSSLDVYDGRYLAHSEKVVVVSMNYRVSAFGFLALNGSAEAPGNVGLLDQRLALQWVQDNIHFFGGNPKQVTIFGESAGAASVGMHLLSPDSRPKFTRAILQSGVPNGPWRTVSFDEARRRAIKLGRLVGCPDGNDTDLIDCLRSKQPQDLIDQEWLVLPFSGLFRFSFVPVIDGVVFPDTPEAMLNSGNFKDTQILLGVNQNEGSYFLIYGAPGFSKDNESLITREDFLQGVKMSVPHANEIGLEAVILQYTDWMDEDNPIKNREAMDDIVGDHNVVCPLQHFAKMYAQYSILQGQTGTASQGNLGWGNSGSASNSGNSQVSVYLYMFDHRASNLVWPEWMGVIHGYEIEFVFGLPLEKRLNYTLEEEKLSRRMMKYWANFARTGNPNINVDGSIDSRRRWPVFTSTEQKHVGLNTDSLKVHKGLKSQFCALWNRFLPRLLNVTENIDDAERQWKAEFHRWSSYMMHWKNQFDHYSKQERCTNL

[4] = biological target: Cholinesterase (Equus caballus) (UniProt P81908); experiment: Inhibition of horse serum BChE at 12.5 ug using butyrylthiocholine chloride as substrate preincubated for 15 mins followed by substrate addition measured every 5 mins for 15 mins by spectrophotometric method relative to control
Procedure, shortened: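 Ellman colorimetric assay. DTNB (0.5 mM) was added, then butyrylthiocholine chloride (0.2 mM) to start the reaction. A412 read every 5 min for 15 min, in triplicate. Percent inhibition = (E−S)/E×100 against a methanol blank.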

[5] = biological target: Cholinesterase (Equus caballus) (UniProt P81908); experiment: Inhibition of horse serum BChE at 0.781 ug using butyrylthiocholine chloride as substrate preincubated for 15 mins followed by substrate addition measured every 5 mins for 15 mins by spectrophotometric method relative to control; procedure, shortened: as §1
[6] = biological target: Cholinesterase (Equus caballus) (UniProt P81908); experiment: Inhibition of horse serum BChE at 6.25 ug using butyrylthiocholine chloride as substrate preincubated for 15 mins followed by substrate addition measured every 5 mins for 15 mins by spectrophotometric method relative to control; procedure, shortened: as §1
[7] = biological target: Cholinesterase (Equus caballus) (UniProt P81908); experiment: Inhibition of horse serum BChE at 0.391 ug using butyrylthiocholine chloride as substrate preincubated for 15 mins followed by substrate addition measured every 5 mins for 15 mins by spectrophotometric method relative to control; procedure, shortened: as §1
[8] = Selectivity ratio of IC50 for horse serum BChE to IC50 for electric eel AChE
[9] = biological target: Cholinesterase (Equus caballus) (UniProt P81908); experiment: Inhibition of horse serum BChE at 3.125 ug using butyrylthiocholine chloride as substrate preincubated for 15 mins followed by substrate addition measured every 5 mins for 15 mins by spectrophotometric method relative to control; procedure, shortened: as §1
[10] = biological target: Cholinesterase (Equus caballus, UniProt P81908); experiment: Inhibition of horse serum BChE using butyrylthiocholine chloride as substrate preincubated for 15 mins followed by substrate addition measured every 5 mins for 15 mins by spectrophotometric method
Sequence of Cholinesterase (P81908 whole entry): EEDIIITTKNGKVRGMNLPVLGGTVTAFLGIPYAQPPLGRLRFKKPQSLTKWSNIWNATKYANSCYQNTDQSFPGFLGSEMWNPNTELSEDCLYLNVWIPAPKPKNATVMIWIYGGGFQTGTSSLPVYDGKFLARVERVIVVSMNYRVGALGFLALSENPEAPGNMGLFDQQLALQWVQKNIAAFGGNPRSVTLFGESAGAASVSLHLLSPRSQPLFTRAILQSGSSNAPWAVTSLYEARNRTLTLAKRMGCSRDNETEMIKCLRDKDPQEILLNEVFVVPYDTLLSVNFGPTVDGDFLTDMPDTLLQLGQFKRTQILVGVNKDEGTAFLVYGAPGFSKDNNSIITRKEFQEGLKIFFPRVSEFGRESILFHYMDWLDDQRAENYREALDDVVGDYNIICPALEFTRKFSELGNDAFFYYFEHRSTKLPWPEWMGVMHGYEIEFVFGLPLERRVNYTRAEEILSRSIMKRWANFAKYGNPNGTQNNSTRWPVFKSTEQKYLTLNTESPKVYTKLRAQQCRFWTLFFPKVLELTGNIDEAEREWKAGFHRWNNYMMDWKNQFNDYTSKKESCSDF
Procedure, shortened: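 BChE (6.85 x10-3 U) in 100 mM sodium phosphate pH 8.0 was preincubated 15 min at 25 °C with compound at several concentrations in methanol. DTNB (0.5 mM) and butyrylthiocholine chloride (0.2 mM) were then added. A412 read every 5 min for 15 min. IC50 derived from percent inhibition versus a methanol blank; mean ± SD of triplicates.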

[11] = biological target: Acetylcholinesterase (Electrophorus electricus) (UniProt O42275); experiment: Inhibition of electric eel AChE at 0.006 ug using acetylthiocholine iodide as substrate preincubated for 15 mins followed by substrate addition measured every 5 mins for 15 mins by spectrophotometric method relative to control
Sequence of Acetylcholinesterase (Electrophorus electricus) (O42275 24-633 limits assumed): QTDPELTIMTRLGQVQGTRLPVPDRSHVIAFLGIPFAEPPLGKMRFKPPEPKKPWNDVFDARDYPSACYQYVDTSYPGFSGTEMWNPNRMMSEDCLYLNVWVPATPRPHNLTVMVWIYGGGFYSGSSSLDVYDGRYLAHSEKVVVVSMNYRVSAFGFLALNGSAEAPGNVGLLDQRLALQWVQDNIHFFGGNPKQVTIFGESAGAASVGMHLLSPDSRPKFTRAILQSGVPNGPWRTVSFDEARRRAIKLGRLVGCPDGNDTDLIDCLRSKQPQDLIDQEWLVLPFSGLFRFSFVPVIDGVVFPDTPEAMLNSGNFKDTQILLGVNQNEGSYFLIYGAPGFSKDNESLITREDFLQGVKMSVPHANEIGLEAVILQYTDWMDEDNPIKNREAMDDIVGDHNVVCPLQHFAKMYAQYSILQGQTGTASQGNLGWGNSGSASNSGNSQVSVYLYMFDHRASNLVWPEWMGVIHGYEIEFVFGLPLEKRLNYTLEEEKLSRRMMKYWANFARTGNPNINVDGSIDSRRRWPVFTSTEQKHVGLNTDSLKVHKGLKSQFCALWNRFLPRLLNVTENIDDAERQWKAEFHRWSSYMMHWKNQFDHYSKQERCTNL
Procedure, shortened: as §1, with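 “AChE (5.32” for “BChE (6.85”, “acetylthiocholine iodide (0.71” for “butyrylthiocholine chloride (0.2”, “Thiolate formation” for “A412”, “read at 412 nm” for “read”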

[12] = biological target: Acetylcholinesterase (Electrophorus electricus) (UniProt O42275); experiment: Inhibition of electric eel AChE at 0.012 ug using acetylthiocholine iodide as substrate preincubated for 15 mins followed by substrate addition measured every 5 mins for 15 mins by spectrophotometric method relative to control
Procedure, shortened: as §1, with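 “AChE (5.32” for “BChE (6.85”, “acetylthiocholine iodide (0.71” for “butyrylthiocholine chloride (0.2”, “Thiolate formation” for “A412”, “read at 412 nm” for “read”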

Sequence of Cholinesterase (Equus caballus) (P81908 whole entry): as the sequence (P81908 whole entry) above

SMILES	inhibition [1] [%]	inhibition [2] [%]	IC50 [3] [nM]	inhibition [4] [%]	inhibition [5] [%]	inhibition [6] [%]	inhibition [7] [%]	Ratio IC50 [8]	inhibition [9] [%]	IC50 [10] [nM]	inhibition [11] [%]	inhibition [12] [%]
Cc1[nH]nc2c1C(c1c(Cl)cccc1[N+](=O)[O-])c1c(nc3c(c1N)CCCC3)O2 (stereo not given)	66.2	98.7	1770	94.3	52.1	86.5	37.6	1.04	85.3	1840	–	–
Cc1[nH]nc2c1C(c1ccc([N+](=O)[O-])cc1)c1c(nc3c(c1N)CCCC3)O2 (stereo not given)	66.8	93.2	5800	92.6	37.9	90.3	24.9	0.47	75.1	2730	–	–
Cc1[nH]nc2c1C(c1ccccc1)c1c(nc3c(c1N)CCCC3)O2 (stereo not given)	13.6	72.9	1230	52.5	10.7	30.7	5.38	29.3	23.9	36000	–	–
Cc1[nH]nc2c1C(c1cccnc1)c1c(nc3c(c1N)CCCC3)O2 (stereo not given)	53.9	84.8	330	74.2	41.6	72	18.2	12.9	57.1	4260	6.61	13.1
Cc1[nH]nc2c1C(c1cc([N+](=O)[O-])ccc1Cl)c1c(nc3c(c1N)CCCC3)O2 (stereo not given)	13.9	71.9	1040	54.2	10.2	35.6	5.53	2.4	21.6	2500	–	–
COc1ccc2ccccc2c1C1c2c(n[nH]c2C)Oc2nc3c(c(N)c21)CCCC3 (stereo not given)	25.1	70	130	63	7.31	51.9	2.86	87.3	47.9	11300	12.6	16.1
COc1ccc2c3c1O[C@H]1C[C@@H](O)C=C[C@@]31CCN(C)C2	55.2	97	–	–	21	–	11.1	–	63.9	–	–	–
Cc1[nH]nc2c1C(c1ccc(Br)cc1)c1c(nc3c(c1N)CCCC3)O2 (stereo not given)	37.9	69.9	1800	60.5	17.4	58.5	13.1	6.47	43.1	11600	–	–
Cc1[nH]nc2c1C(c1ccc(-c3ccccc3)cc1)c1c(nc3c(c1N)CCCC3)O2 (stereo not given)	–	20.6	44	14.1	–	11.8	–	> 1390	–	> 61200	34.4	43
COc1ccc(C2c3c(n[nH]c3C)Oc3nc4c(c(N)c32)CCCC4)c(OC)c1 (stereo not given)	37.1	80.8	260	62.8	17.8	55.8	–	120	43	31100	–	–
Cc1ccc(C2c3c(n[nH]c3C)Oc3nc4c(c(N)c32)CCCC4)c(C)c1 (stereo not given)	–	51.9	290	49.7	–	44.8	–	135	13.3	39000	–	–
CSc1ccc(C2c3c(n[nH]c3C)Oc3nc4c(c(N)c32)CCCC4)cc1 (stereo not given)	23.7	46.7	58	44.5	10.1	36.6	0.11	> 1140	31	> 66000	30.4	36.9
Cc1[nH]nc2c1C(c1ccc(Cl)cc1)c1c(nc3c(c1N)CCCC3)O2 (stereo not given)	23.4	46.9	1660	45.8	23	31.7	20.8	> 41	27.9	> 68200	–	–

Source: ChEMBL document CHEMBL4118265, “A cascade synthesis, in vitro cholinesterases inhibitory activity and docking studies of novel Tacrine-pyranopyrazole derivatives” (Bioorg Med Chem Lett, 2018)
